# Measurements gathered from unrelated publications.
# Each line is one published result; the experiments were not run side by side.
# Target: Serine/threonine-protein kinase PLK2 (PLK2, Homo sapiens, UniProt Q9NYY3)
SMILES,effect on,technique,tested at,remaining binding [%]
CCN1CCN(Cc2ccc(C(=O)Nc3ccc(C)c(Oc4ccc5c(c4)CC(=O)N5)c3)cc2C(F)(F)F)CC1,binding,competition with immobilised ligand,1 µM,66
FC(F)(F)c1ccc2c(c1)nc(-c1cccnc1)n2C1CC1,cell-free assay,competition with immobilised ligand,1 µM,94
COc1ncc2cc3ccccc3nc2c1C#N,cell-free assay,competition with immobilised ligand,5 µM,45
COc1ccnn2ncc(-c3ccnc(N(C)C)n3)c12,binding,,1 µM,93
CNC(=O)Nc1ccc2c(c1)CC[C@@]21OC(=O)N(CC(=O)N(Cc2ccc(F)cc2)[C@@H](C)C(F)(F)F)C1=O,cell-free assay,competition with immobilised ligand,1 µM,91
CN(CCCC(F)(F)F)c1nccc(-c2cnn3ncccc23)n1,binding,,1 µM,99
O=C(c1ccc(Nc2ncc(Cl)c(-c3cc4ccccc4s3)n2)cc1)N1CCC(N2CCCC2)CC1,binding,competition with immobilised ligand,1 µM,68
CCC(=O)N[C@H]1CC[C@@H](C(=O)N(C)c2ccc(-c3nc4ccccc4o3)cc2)C1,cell-free assay,competition with immobilised ligand,1 µM,96
C[C@@H]1CCN(c2nccc(-c3cnn4ncccc34)n2)C1,binding,,1 µM,88
Cc1c(NC(=O)c2cc(C(N)=O)nc3cc(F)ccc23)c(C(F)(F)F)nn1Cc1ccc(C(C)(C)C)cc1,cell-free assay,competition with immobilised ligand,1 µM,100
CN(C)c1ncc(F)c(-c2cnn3ncccc23)n1,binding,,1 µM,78
COc1cnc(Nc2cccc(S(N)(=O)=O)c2)nc1N1CCN(c2ccccc2)C(=O)C1,binding,competition with immobilised ligand,1 µM,80
N[C@H]1CCN(c2nccc(-c3cnn4ncccc34)n2)C1,binding,,1 µM,71
O=C(NCC1CCOCC1)c1n[nH]cc1NC(=O)c1c(F)cccc1F,binding,competition with immobilised ligand,1 µM,96
Cc1cnn2ncc(-c3ccnc(N(C)C)n3)c2c1,binding,,1 µM,94
c1cncc(-c2cccc(Nc3nccc(NC4CCCCC4)n3)c2)c1,binding,competition with immobilised ligand,10 µM,100
C[C@@H]1CN(c2cc(-c3n[nH]c4ccc(OC5(C)CC5)cc34)ncn2)C[C@H](C)O1,cell-free assay,competition with immobilised ligand,0.1 µM,76
O=C(c1ccc(Nc2nccc(-c3cc4ccccc4s3)n2)cc1)N1CCC(N2CCCC2)CC1,binding,competition with immobilised ligand,1 µM,96
C[C@@H]1CN(c2cc(-c3nn(C)c4ccc(OC5(C)CC5)cc34)ncn2)C[C@H](C)O1,cell-free assay,competition with immobilised ligand,1 µM,68
O=C(NCCCN1CCOCC1)c1ccc(Nc2ncc(Cl)c(-c3ccc(Cl)s3)n2)cc1,binding,competition with immobilised ligand,1 µM,5.9
